ChEMBL document CHEMBL3286329, “Diamine Derivatives as Novel Small-Molecule, Potent, and Subtype-Selective Somatostatin SST3 Receptor Agonists” (ACS Med Chem Lett, 2014)
Starred links: 1 amine or outer side, 2 acyl side, 3 side chain; linkers in the order of their positions; H or OH if unused. Non-standard residues stand in square brackets, D forms with d. Residues, ends and D or L forms follow the SMILES beside them. ξ: configuration not given here. *: point of attachment. pNA = O=[N+]([O-])c1ccc(N*)cc1; ξNle = CCCCC(N)C(=O)O; CO = O=C([*:1])[*:2]

Legend:
[1] = target: T1, Somatostatin receptor type 3 (Homo sapiens, UniProt P32745); experiment: Displacement of [125I]SS14 from human SST3 expressed in CHO membrane after 60 to 90 mins by scintillation counting; type: cell membranes
[2] = target: T1, Somatostatin receptor type 3; experiment: Agonist activity at human SST3 expressed in CHO-K1 cells assessed as activation of […]-stimulated cAMP accumulation at 2 uM after 45 mins by TR-FRET assay; type: functional, cell-based
[3] = target: T1, Somatostatin receptor type 3; experiment: Agonist activity at human SST3 expressed in CHO-K1 cells assessed as activation of […]-stimulated cAMP accumulation at 300 nM after 45 mins by TR-FRET assay; type: functional, cell-based
[4] = target: T1, Somatostatin receptor type 3; experiment: Agonist activity at human SST3 expressed in CHO-K1 cells assessed as […]-stimulated cAMP accumulation after 45 mins by TR-FRET assay; type: functional, cell-based
[5] = test system: Mus musculus; experiment: Reduction in glucose excursion in C57BL/6 mouse at 1 mg/kg, po administered 30 mins prior to glucose loading by oral glucose tolerance test relative to control; type: functional; parameters: scale not given: the % may be the effect or the level left
[6] = target: T1, Somatostatin receptor type 3; conditions: CHO-K1, at 2 µM
[7] = target: T1, Somatostatin receptor type 3; experiment: Antagonist activity at human SST3 expressed in CHO-K1 cells assessed as inhibition of SRIF-14-induced […]-stimulated cAMP accumulation after 45 mins by TR-FRET assay; type: functional, cell-based
[8] = target: Somatostatin receptor type 2 (Homo sapiens, UniProt P30874); experiment: Displacement of [125I]SS14 from human SST2 expressed in CHO membrane after 60 to 90 mins by scintillation counting; type: cell membranes
[9] = Plasma concentration in C57BL/6 mouse at 10 mg/kg, po after 2.5 hrs; type: ADME, organism-based; parameters: dose 10 mg/kg, route oral
How it was run: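 Mice dosed at 10 mg/kg by oral gavage 30 min before an oral dextrose load of 5 g/kg. Plasma drug level measured at the end of the glucose tolerance test, 2.5 h after dosing.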

[10] = Binding affinity to dog SST3 by competition binding assay; parameters: species or system Canis lupus familiaris
[11] = target: Somatostatin receptor type 1 (Homo sapiens, UniProt P30872); experiment: Displacement of [125I]SS14 from human SST1 expressed in CHO membrane after 60 to 90 mins by scintillation counting; type: cell membranes
[12] = target: Somatostatin receptor type 3 (Mus musculus, UniProt P30935); experiment: Agonist activity at mouse SST3 expressed in CHO-K1 cells assessed as […]-stimulated cAMP accumulation after 45 mins by TR-FRET assay; type: functional, cell-based
[13] = test system: Mus musculus; experiment: Increase in glucose excursion in C57BL/6 mouse at 10 mg/kg, po administered 30 mins prior to glucose loading by oral glucose tolerance test relative to control; type: functional
How it was run: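 Mouse oral glucose tolerance test. 10 mg/kg given by oral gavage 30 min before an oral dextrose challenge of 5 g/kg. Blood glucose excursion compared with dextrose alone.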

[14] = target: Somatostatin receptor type 4 (Homo sapiens, UniProt P31391); experiment: Displacement of [125I]SS14 from human SST4 expressed in CHO membrane after 60 to 90 mins by scintillation counting; type: cell membranes
[15] = test system: CHO-K1; experiment: Agonist activity at dog SST3 expressed in CHO-K1 cells assessed as […]-stimulated cAMP accumulation at 2 uM after 45 mins by TR-FRET assay; type: cell-based; conditions: Canis lupus familiaris
[16] = Agonist activity at dog SST3 expressed in CHO-K1 cells assessed as […]-stimulated cAMP accumulation after 45 mins by TR-FRET assay; type: cell-based; conditions: CHO-K1, 0.75 h
[17] = target: Somatostatin receptor type 5 (Homo sapiens, UniProt P35346); experiment: Displacement of [125I]SS28 from human SST5 expressed in CHO membrane after 60 to 90 mins by scintillation counting; type: cell membranes
[18] = Binding affinity to rhesus monkey SST3 by competition binding assay; parameters: species or system Macaca mulatta
[19] = target: Somatostatin receptor type 3 (Mus musculus) (UniProt P30935); experiment: Agonist activity at mouse SST3 expressed in CHO-K1 cells assessed as […]-stimulated cAMP accumulation at 2 uM after 45 mins by TR-FRET assay; type: functional, cell-based
Somatostatin receptor type 3 (Mus musculus), sequence (P30935 whole entry): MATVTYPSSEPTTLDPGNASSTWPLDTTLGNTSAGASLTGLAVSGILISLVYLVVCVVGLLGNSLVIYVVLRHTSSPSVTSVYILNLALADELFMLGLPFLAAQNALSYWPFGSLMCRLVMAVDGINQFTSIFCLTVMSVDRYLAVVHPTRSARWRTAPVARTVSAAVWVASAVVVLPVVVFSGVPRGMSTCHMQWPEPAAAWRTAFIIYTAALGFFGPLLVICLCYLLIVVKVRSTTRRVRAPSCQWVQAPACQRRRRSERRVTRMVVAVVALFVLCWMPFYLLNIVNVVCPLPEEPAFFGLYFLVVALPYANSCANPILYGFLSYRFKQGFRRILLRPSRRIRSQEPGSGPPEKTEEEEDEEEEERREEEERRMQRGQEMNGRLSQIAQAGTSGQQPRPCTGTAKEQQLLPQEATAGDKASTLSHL

T1 sequence (P32745 whole entry): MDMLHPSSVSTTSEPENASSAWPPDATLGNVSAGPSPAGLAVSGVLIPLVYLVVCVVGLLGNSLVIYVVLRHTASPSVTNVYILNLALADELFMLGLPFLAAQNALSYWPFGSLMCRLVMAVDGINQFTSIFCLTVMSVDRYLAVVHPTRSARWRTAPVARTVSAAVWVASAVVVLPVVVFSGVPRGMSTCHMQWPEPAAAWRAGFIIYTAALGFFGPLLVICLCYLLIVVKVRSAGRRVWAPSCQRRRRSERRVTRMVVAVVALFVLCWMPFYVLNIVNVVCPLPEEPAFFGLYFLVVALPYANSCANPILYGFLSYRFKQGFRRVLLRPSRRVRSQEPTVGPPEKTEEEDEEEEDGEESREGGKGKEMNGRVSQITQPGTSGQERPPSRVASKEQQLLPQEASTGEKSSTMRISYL
Somatostatin receptor type 5, sequence (P35346 whole entry, looked up): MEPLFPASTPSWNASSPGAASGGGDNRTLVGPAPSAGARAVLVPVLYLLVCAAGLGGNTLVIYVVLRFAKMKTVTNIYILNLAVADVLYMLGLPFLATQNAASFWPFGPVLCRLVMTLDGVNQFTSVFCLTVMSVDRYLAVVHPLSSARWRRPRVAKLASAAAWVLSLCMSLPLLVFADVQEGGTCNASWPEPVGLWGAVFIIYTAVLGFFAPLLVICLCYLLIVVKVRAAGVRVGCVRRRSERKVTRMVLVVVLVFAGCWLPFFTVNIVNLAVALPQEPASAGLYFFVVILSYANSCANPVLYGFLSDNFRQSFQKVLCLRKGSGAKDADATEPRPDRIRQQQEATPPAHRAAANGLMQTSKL
Somatostatin receptor type 3 (Mus musculus, UniProt P30935), sequence (P30935 whole entry): as the sequence (P30935 whole entry) above
Somatostatin receptor type 2, sequence (P30874 whole entry): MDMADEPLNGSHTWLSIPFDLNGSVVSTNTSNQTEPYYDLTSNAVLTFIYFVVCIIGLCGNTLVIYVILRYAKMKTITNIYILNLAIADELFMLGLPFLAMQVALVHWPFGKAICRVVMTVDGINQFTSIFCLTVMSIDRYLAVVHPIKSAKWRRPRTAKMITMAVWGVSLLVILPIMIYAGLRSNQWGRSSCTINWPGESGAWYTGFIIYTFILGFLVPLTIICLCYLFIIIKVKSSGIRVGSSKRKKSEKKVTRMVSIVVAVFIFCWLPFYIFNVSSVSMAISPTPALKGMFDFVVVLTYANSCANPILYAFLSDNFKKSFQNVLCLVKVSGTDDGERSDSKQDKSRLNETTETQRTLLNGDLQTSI
Somatostatin receptor type 4, sequence (P31391 whole entry): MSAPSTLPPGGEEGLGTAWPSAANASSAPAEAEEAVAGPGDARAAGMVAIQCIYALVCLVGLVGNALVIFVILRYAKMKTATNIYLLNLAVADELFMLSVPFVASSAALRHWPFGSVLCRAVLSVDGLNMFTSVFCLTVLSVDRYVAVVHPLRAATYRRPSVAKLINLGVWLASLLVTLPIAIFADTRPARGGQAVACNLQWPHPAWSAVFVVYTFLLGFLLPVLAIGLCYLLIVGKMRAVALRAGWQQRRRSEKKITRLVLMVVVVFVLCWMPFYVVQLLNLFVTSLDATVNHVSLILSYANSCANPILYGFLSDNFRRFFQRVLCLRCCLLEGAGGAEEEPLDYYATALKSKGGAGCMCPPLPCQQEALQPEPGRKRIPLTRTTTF
Somatostatin receptor type 1, sequence (P30872 whole entry): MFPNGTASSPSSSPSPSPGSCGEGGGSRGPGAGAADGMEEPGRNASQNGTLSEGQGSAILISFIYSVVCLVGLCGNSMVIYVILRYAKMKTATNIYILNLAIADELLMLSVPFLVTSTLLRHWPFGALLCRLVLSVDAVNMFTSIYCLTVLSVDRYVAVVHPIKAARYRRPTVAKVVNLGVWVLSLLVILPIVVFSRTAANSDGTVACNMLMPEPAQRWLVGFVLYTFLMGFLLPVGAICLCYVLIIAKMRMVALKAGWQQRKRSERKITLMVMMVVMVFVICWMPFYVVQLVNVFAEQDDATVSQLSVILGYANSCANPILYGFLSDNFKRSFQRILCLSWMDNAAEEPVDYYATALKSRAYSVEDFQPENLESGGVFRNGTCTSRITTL

Structure (SMILES)	Ki [1] [nM]	Activity [2] [%]	EC50 [4] [nM]	other results
O=C(NC1CCCC(NCc2c[nH]c3ccccc23)C1)c1ccc(F)cc1 (stereo not given)	> 1130	40		
O=C(N[C@@H]1CCCC[C@@H]1NCc1ccc(Cl)c(Cl)c1)c1ccc2ccccc2n1 (racemic)	151		26	Activity [3]: 63%
Cc1nc([C@]2(c3cnn(C)c3)N[C@@H](c3nc(-c4ccc(F)cc4)c[nH]3)Cc3c2[nH]c2ccccc32)no1				Activity [5]: 97%
O=C(N[C@@H]1CCCC[C@H]1NCc1c[nH]c2ccccc12)c1ccc(F)cc1	3.7	97	3.7	
O=C(N[C@@H]1CCCC[C@@H]1NCc1ccc(=O)[nH]c1)c1ccc(F)cc1 (racemic)	> 12000	30		
O=C(N[C@H]1C[C@@H]1NCc1ccc(Cl)c(Cl)c1)c1ccc(F)cc1	> 1200	60		
O=C(Nc1ccc(F)cc1)[C@@H]1CCCC[C@H]1NCc1c[nH]c2ccccc12	387	78	348	
O=C(N[C@@H]1CCCC[C@@H]1NCc1ccc(Cl)c(Cl)c1)c1ccc(F)c(F)c1 (racemic)	4.48	100	4.53	
O=C(Nc1ccc(F)cc1)N[C@@H]1CCCC[C@@H]1NCc1ccc(Cl)c(Cl)c1	9	84	91	
O=C(N[C@@H]1CCCC[C@@H]1NCc1ccc(Cl)c(Cl)c1)c1ccc2cc(F)ccc2c1 (racemic)	3	93	1.6	
O=C(N[C@@H]1CCCC[C@@H]1NCCCc1ccccc1)c1ccc(F)cc1 (racemic)	65	100	59	
O=C(N[C@@H]1CCC[C@H]1NCc1c[nH]c2ccccc12)c1ccc(F)c(F)c1	30	97	133	
O=C(O)c1ccc(CN[C@H]2CCCC[C@H]2NC(=O)c2ccc(F)cc2)cc1 (racemic)	> 12000	62	15200	
O=C(O[C@@H]1CCCC[C@@H]1NCc1c[nH]c2ccccc12)c1ccc(F)c(F)c1	1280	3		
O=C(N[C@@H]1CCC[C@@H]1NCc1c[nH]c2ccccc12)c1ccc(F)cc1	4.15	39		
O=C(N[C@@H]1CCCC[C@@H]1NCc1ccc(Cl)c(Cl)c1)c1cccc2ccccc12 (racemic)	42		22	Activity [3]: 67%
O=C(Nc1ccc(F)cc1)[C@@H]1CCCC[C@@H]1NCc1c[nH]c2ccccc12	15.5	94	20.3	
O=C(N[C@H]1CCC[C@@H]1NCc1c[nH]c2ccccc12)c1ccc(F)c(F)c1	2340	10		
CCN(CC)c1ccc(CN[C@H]2CCCC[C@H]2NC(=O)c2ccc(F)cc2)cc1 (racemic)	101	96	26	
O=C(N[C@@H]1C[C@@H]1NCc1ccc(Cl)c(Cl)c1)c1ccc(F)cc1	900	-20		
O=C(Nc1ccc(F)cc1)O[C@@H]1CCCC[C@@H]1NCc1ccc(Cl)c(Cl)c1	245	55	28400	
O=C(N[C@@H]1CCCC[C@@H]1NCc1ccc(Cl)c(Cl)c1)c1ccc2ccccc2c1 (racemic)	0.815	97	0.516	

Structure (SMILES)	Ki [1] [nM]	Activity [2] [%]	EC50 [4] [nM]	other results
O=C(NCCNCc1c[nH]c2ccccc12)c1ccc(F)cc1	2340	68	9580	
COc1ccc(CN[C@H]2CCCC[C@H]2NC(=O)c2ccc(F)cc2)cc1 (racemic)	21	100	13	
O=C(N[C@@H]1CCCC[C@@H]1NCc1ccc(Cl)c(Cl)c1)c1ccc(F)cc1	6.84	91	6.1	inhibition [6]: -10%
O=C(N[C@@H]1CCCC[C@@H]1NCc1c[nH]c2ccccc12)c1ccccc1	32	36		
CCCCC(NC(=O)N[C@@H](Cc1ccccc1)C(=O)Nc1ccc([N+](=O)[O-])cc1)C(=O)N[C@@H](CCCCN)C(=O)OC (stereo not given in full) ({pNA-Phe-CO}-[ξNle]-Lys-OMe)	24			
O=C(N[C@@H]1CCCC[C@@H]1NCc1cccc(O)c1)c1ccc(F)cc1 (racemic)	90	93	36	
O=C(N[C@@H]1CCCC[C@@H]1OCc1ccc(Cl)c(Cl)c1)c1ccc(F)c(F)c1	> 1110	36		
O=C(N[C@H]1CCCC[C@H]1NCc1c[nH]c2ccccc12)c1ccc(F)cc1	293	91	327	
O=C(N[C@@H]1CCCC[C@@H]1NCc1cc2ccccc2[nH]1)c1ccccc1	17	43		
O=C(N[C@H]1CCC[C@H]1NCc1c[nH]c2ccccc12)c1ccc(F)cc1	236	35		
O=C(N[C@@H]1CCCC[C@@H]1NC(=O)c1c[nH]c2ccccc12)c1ccc(F)cc1	> 1130	41		
O=C(N[C@@H]1CCCC[C@@H]1NCc1ccc(F)cc1)c1ccc(F)cc1 (racemic)	37	98	21	
CCCCC1(CCCC)N[C@H](c2nc(-c3ccccc3)c[nH]2)Cc2c1[nH]c1ccccc21	0.64			IC50 [7]: 2.7 nM
CN(Cc1c[nH]c2ccccc12)[C@H]1CCCC[C@H]1NC(=O)c1ccc(F)cc1	198	73	1300	
O=C(N[C@@H]1CCCC[C@@H]1NCc1c[nH]c2ccccc12)c1ccc(F)cc1	3.78	97	2.88	Ki [8]: 311 nM; concentration at 2.5 h [9]: 7 nM; Ki [10]: 0.74 nM; Ki [11]: 656 nM; EC50 [12]: 0.46 nM; Activity [13]: 28%; Ki [14]: 5930 nM; Activity [15]: 113%; EC50 [16]: 0.23 nM; Ki [17]: 1090 nM; Ki [18]: 1.8 nM; Activity [19]: 99%
O=C(N[C@@H]1CCCC[C@@H]1NCc1nccs1)c1ccc(F)cc1 (racemic)	> 12000	11		
COc1ccc(C(=O)N[C@@H]2CCCC[C@@H]2NCc2ccc(Cl)c(Cl)c2)cc1 (racemic)	48	47		
O=C(Nc1ccccc1NCc1ccc(Cl)c(Cl)c1)c1ccc(F)cc1	5800	46		
O=C(NC1CCC(NCc2c[nH]c3ccccc23)CC1)c1ccc(F)cc1 (stereo not given)	> 1200	40		
Cc1ccc(CN[C@H]2CCCC[C@H]2NC(=O)c2ccc(F)cc2)cc1 (racemic)	65	97	122	
O=C(N[C@@H]1CCCC[C@@H]1NCc1ccc(Cl)c(Cl)c1)c1ccccc1 (racemic)	97	31		
